Experiment [1] addresses T1, Steroid 17-alpha-hydroxylase/17,20 lyase (Rattus norvegicus, UniProt P11715).
T1 sequence (P11715 whole entry): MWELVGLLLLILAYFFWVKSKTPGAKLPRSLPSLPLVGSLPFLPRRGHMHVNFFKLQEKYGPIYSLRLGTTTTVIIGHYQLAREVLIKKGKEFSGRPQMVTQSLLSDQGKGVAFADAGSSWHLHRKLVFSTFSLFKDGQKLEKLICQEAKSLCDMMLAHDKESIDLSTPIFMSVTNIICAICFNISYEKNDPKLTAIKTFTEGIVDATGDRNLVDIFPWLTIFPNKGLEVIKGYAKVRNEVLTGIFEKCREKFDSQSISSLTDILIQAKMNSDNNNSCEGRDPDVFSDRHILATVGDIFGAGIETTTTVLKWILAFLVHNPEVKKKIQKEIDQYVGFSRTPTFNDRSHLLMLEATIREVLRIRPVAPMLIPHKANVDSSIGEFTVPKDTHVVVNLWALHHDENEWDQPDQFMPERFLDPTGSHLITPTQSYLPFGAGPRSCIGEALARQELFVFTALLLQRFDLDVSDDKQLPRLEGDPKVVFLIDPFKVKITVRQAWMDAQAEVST
As to the kind of experiment: Inhibition of 17,20 lyase activity in Sprague-Dawley rat testicular microsomes. On the set-up: species or system Testis. The method, boiled down: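 Testicular microsomes from 13-week-old male SD rats (7 µg protein) in 75 mM phosphate buffer, pH 7.4, with 10 nM [1,2-3H]-17α-hydroxyprogesterone, 5 mM NADPH, and 1–1000 nM test compound (all final). Compounds were diluted in DMF and then in water. Incubation ran 15 min at 37 °C and was stopped with ethyl acetate. IC50 is the concentration that halves product formation.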

Experiment [2] addresses T2, Steroid 17-alpha-hydroxylase/17,20 lyase (Homo sapiens, UniProt P05093).
T2 sequence (P05093 whole entry): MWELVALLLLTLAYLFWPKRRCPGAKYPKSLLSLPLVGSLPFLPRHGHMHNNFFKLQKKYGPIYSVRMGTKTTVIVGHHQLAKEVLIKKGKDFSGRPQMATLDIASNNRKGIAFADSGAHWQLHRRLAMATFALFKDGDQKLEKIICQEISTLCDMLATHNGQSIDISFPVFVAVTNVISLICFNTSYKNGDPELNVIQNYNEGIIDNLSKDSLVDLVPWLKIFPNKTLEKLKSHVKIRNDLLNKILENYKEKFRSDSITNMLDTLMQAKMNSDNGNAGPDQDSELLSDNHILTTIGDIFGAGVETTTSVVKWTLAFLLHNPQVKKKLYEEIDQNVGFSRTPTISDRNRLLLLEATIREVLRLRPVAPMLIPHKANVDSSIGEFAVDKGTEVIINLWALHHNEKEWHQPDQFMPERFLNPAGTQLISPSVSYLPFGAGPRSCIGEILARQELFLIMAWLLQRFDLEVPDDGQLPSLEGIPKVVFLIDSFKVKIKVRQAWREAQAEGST
Briefly: Inhibition of 17,20 lyase activity in human. The procedure, abridged:
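Recombinant P450c17 (0.5 pmol) with cytochrome b5 (0.5 pmol) and NADPH-P450 reductase (20.8 ng) in 75 mM phosphate pH 7.4 with 1 mM MgCl2. Substrate 10 nM [1,2-3H]-17α-hydroxypregnenolone, 5 mM NADPH, compound 1–1000 nM. Incubated 15 min at 37 °C, ethyl acetate extraction, DHEA separated from substrate by silica TLC (cyclohexane–ethyl acetate 3:2). IC50 taken as 50% reduction in product.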

The next experiment has as its target Cytochrome P450 3A4 (Homo sapiens, UniProt P08684). Briefly: Inhibition of human CYP3A4. It is filed as ADME.
The species entered for another experiment is Homo sapiens. Briefly: Ratio of IC50 for human CYP3A4 to IC50 for human 17,20-lyase. The procedure, abridged: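 Two assays. Human 17,20-lyase: recombinant P450c17 (0.5 pmol) with cytochrome b5 and NADPH-P450 reductase, 10 nM [1,2-3H]-17α-hydroxypregnenolone, 5 mM NADPH, 1 mM MgCl2, pH 7.4 phosphate, 1–1000 nM compound, 15 min at 37 °C. DHEA separated by TLC, IC50 calculated. CYP3A4: recombinant enzyme, 100 μM testosterone, NADPH-regenerating system, 30 min at 37 °C, 6-hydroxytestosterone measured by HPLC.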

In ChEMBL document CHEMBL1681730, “17,20-lyase inhibitors. Part 4: design, synthesis and structure-activity relationships of naphthylmethylimidazole derivatives as novel 17,20-lyase inhibitors” (Bioorg Med Chem, 2011) one finds IC50 and Ratio IC50 data, which are given here for 17 compounds.

Each structure is given as a SMILES string.

As a reminder, the IC50 is the concentration at which inhibition is half-maximal. Low values mean inhibition by little substance, high ones a need for much substance.

Cytochrome P450 3A4, sequence (P08684 whole entry): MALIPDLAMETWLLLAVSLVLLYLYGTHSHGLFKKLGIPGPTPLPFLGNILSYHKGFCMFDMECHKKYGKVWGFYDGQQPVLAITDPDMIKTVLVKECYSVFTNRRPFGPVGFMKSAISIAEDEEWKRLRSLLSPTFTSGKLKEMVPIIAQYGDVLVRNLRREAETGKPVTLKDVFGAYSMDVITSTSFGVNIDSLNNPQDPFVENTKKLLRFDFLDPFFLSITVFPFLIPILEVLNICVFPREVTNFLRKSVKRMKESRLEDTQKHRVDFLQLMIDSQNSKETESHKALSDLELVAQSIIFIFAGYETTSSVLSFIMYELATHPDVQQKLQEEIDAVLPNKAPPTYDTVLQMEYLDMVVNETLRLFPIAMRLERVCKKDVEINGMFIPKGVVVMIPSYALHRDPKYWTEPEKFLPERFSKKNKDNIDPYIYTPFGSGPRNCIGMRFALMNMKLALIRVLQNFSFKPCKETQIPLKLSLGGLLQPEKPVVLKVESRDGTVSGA

As for `COc1ccc2cc([C@](O)(c3c[nH]cn3)C(C)C)ccc2c1`, the IC50 in experiment [1] was 21 nM; in experiment [2], 28 nM; against Cytochrome P450 3A4, under 1000 nM. Besides, in the experiment listed under Homo sapiens, the Ratio IC50 is under 36.
In the case of `CC(=O)c1ccc2cc(C(O)(c3c[nH]cn3)C(C)C)ccc2c1` (racemic), the figures for the IC50 (in experiment [1]; in experiment [2]; against Cytochrome P450 3A4) were 14 nM, 28 nM and 1400 nM, respectively. In addition, in the experiment listed under Homo sapiens, the Ratio IC50 was found to be 50.
As for `CC(=O)Nc1ccc2cc(C(O)(c3c[nH]cn3)C(C)C)ccc2c1` (racemic), the IC50 was 29 nM in experiment [1], 39 nM in experiment [2] and under 1000 nM against Cytochrome P450 3A4. Moreover, the Ratio IC50 in the experiment listed under Homo sapiens was under 26.
The matching figures for `CNC(=O)Nc1ccc2cc(C(O)(c3c[nH]cn3)C(C)C)ccc2c1` (racemic): 11 nM, 36 nM, under 1000 nM and under 28.
For `COC(=O)c1ccc2cc(C(O)(c3c[nH]cn3)C(C)C)ccc2c1` (racemic) the same measures were 43 nM, 24 nM, 1400 nM and 58.
As for `CC(C)C(O)(c1ccc2cc(C(N)=O)ccc2c1)c1c[nH]cn1` (racemic), the IC50 is under 10 nM in experiment [1], 30 nM in experiment [2] and 3700 nM at Cytochrome P450 3A4.
`CNC(=O)c1ccc2cc(C(O)(c3c[nH]cn3)C(C)C)ccc2c1` (racemic): the results for the IC50 (in experiment [1]; in experiment [2]; on Cytochrome P450 3A4) were 6 nM, 16 nM and 3600 nM, respectively. In addition, the Ratio IC50 in the experiment listed under Homo sapiens is 225.
With `CCNC(=O)c1ccc2cc(C(O)(c3c[nH]cn3)C(C)C)ccc2c1` (racemic), the IC50 in experiment [1] is 11 nM; in experiment [2], 46 nM; on Cytochrome P450 3A4 it was 5700 nM.
For the compound `CCCNC(=O)c1ccc2cc(C(O)(c3cnc[nH]3)C(C)C)ccc2c1` (racemic), the IC50 in experiment [1] stood at 13 nM; in experiment [2], 38 nM; on Cytochrome P450 3A4, 3400 nM.
The matching figures for `CC(C)NC(=O)c1ccc2cc(C(O)(c3c[nH]cn3)C(C)C)ccc2c1` (racemic): 12 nM, 75 nM and 9300 nM.
The matching figures for `CNC(=O)c1ccc2cc(C(O)(c3cnc[nH]3)C(C)C)ccc2c1Cl` (racemic): 91 nM, 200 nM and over 10000 nM.
The matching figures for `CNC(=O)c1ccc2cc(C(O)(c3c[nH]cn3)C(C)C)ccc2c1C` (racemic): 200 nM, 160 nM and over 10000 nM.
Turning to `CNC(=O)c1cc2ccc(C(O)(c3c[nH]cn3)C(C)C)cc2cc1C` (racemic), the IC50 in experiment [1] is 12 nM; in experiment [2], 39 nM; against Cytochrome P450 3A4 it was 3600 nM.
Turning to `CC(C)C(O)(c1ccc2c3c(ccc2c1)C(=O)NC3)c1c[nH]cn1` (racemic), the IC50 turned out to be 18 nM in experiment [2] and 6700 nM at Cytochrome P450 3A4.
Compound `CC(C)C(O)(c1ccc2c3c(ccc2c1)C(=O)N(C)C3)c1c[nH]cn1` (racemic) yielded an IC50 in experiment [2] of 22 nM.
Still for that read-out and setting: then `CC(C)C(O)(c1ccc2cc3c(cc2c1)CNC3=O)c1c[nH]cn1` (racemic), with 36 nM.
In the case of `CC(C)C(O)(c1ccc2cc3c(cc2c1)CN(C)C3=O)c1c[nH]cn1` (racemic), the IC50 in experiment [1] came out at 70 nM; in experiment [2] it was 19 nM; at Cytochrome P450 3A4, 5400 nM.
